The record followed here is ChEMBL document CHEMBL5608233, “Fluorescent Peptides Sequester Redox Copper to Mitigate Oxidative Stress, Amyloid Toxicity, and Neuroinflammation” (ACS Med Chem Lett, 2024).

Data set [1] deals with Amyloid-beta precursor protein (Homo sapiens) (UniProt P05067). The experiment in a line: Inhibition of Amyloid beta 42 (unknown origin) aggregation extracted from Escherichia coli BL21 assessed as decrease in amyloid beta fibril formation incubated for 48 hrs by atomic force microscopy.
Amyloid-beta precursor protein (Homo sapiens), sequence (P05067 whole entry): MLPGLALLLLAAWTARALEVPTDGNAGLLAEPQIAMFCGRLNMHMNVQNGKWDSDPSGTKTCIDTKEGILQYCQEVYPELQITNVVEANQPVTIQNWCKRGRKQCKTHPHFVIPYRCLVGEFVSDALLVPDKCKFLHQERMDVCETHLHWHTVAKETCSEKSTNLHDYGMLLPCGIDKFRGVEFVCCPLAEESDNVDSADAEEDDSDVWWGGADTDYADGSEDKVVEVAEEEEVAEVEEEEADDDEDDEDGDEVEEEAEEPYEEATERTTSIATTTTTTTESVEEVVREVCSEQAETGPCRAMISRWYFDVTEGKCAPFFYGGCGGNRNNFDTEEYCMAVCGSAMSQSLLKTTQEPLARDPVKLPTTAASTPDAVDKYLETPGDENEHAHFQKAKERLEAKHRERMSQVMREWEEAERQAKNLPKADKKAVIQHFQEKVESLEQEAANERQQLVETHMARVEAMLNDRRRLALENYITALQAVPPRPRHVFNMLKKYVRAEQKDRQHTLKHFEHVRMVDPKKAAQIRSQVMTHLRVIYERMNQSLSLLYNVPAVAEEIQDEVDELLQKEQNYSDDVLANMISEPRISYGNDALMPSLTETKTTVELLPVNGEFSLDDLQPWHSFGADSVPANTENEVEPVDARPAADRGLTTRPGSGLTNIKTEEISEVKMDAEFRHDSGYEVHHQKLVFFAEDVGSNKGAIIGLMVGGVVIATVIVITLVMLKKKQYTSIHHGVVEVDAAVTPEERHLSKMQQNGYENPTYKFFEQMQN
For data set [2] the target is unchanged. The experiment in a line: Inhibition of Amyloid beta 42 (unknown origin) aggregation extracted from Escherichia coli BL21 assessed as decrease in Cu2+ induced amyloid beta fibril formation incubated for 48 hrs in presence of Cu2+ by atomic force microscopy.
For data set [3] the target is unchanged. In words: Inhibition of Amyloid beta 42 (unknown origin) extracted from Escherichia coli BL21 induced ROS production assessed as decrease in fluorescence intensity at 10 uM incubated for 20 mins in presence of Cu2+ and ascorbate by absorption spectroscopic analysis.
For data set [4], the species on record is Homo sapiens. In words: Binding affinity to Amyloid beta 16 (unknown origin) extracted from Escherichia coli BL21 assessed as increase in absorbance band by circular dichroism spectroscopic analysis.
A short description of data set [5]: Metal chelating activity assessed as compound-Cu2+ complex formation at 50 uM in presence of CuCl2 by UV-Visible fluorescence spectroscopic analysis. An outline of the steps:
(§1)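 Peptide solution at 50 μM mixed 1:1 with Cu2+, Zn2+, Fe3+ or Al3+. NMI emission recorded at λex 450 nm, λem 550 nm, and drop in fluorescence used to indicate complexation. Separate titration with Cu2+ (0–100 μM) into 50 μM peptide used to assess stoichiometry.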

The nature of data set [6]: Metal chelating activity assessed as compound-Cu2+ complex formation measured after 2 mins in presence of CuCl2 by UV-Visible fluorescence spectroscopic analysis.
The nature of data set [7]: Metal chelating activity assessed as compound-Cu2+ complex formation by measuring quenching effect measured after 20 mins in presence of CuCl2 by fluorescence quenching analysis.
A short description of data set [8]: Antioxidant activity assessed as inhibition of Cu2+ induced ROS production by measuring decrease in fluorescence intensity in presence of Cu2+ and ascorbate at 10 uM by absorption spectroscopic analysis. The data set is classed as functional. An outline of the steps: (§2)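 Ascorbate added first. After 10 min, redox cycling triggered with Cu2+ alone or peptide–Cu2+ premixed in HEPES (50 mM, pH 7.4). Ascorbate consumption followed by absorbance at 265 nm over time.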

Data set [9] is described as follows: Antioxidant activity assessed as inhibition of Cu2+ induced ROS production by measuring decrease in fluorescence intensity in presence of ascorbate and H2O2 at 10 uM measured after 20 mins by absorption spectroscopic analysis. Type of data set: functional.
Data set [10] relates to SH-SY5Y. In words: Cytotoxicity against human SH-SY5Y cells at 100 uM incubated for 24 hrs by MTT assay. The data set is classed as toxicity, cell-based. An outline of the steps: (§3)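 SH-SY5Y cells exposed to peptide (10–100 μM) for 24 h. Viability by MTT.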
The nature of data set [11]: Cytotoxicity against human SH-SY5Y cells assessed as cell viability at 100 uM incubated for 24 hrs by MTT assay relative to control. The data set is classed as toxicity, cell-based. Conditions: read-out: Activity. An outline of the steps: as §3
Data set [12] concerns SH-SY5Y. The experiment in a line: Neuroprotective activity against amyloid beta 42 induced toxicity in human SH-SY5Y cells assessed as increase in cell viability at 10 uM incubated for 24 hrs by MTT assay (reference value: 55 %). Type of data set: functional. An outline of the steps: (§4)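 SH-SY5Y cells incubated 24 h with Aβ42 fibrils (10 μM) and peptide (10 μM), in the absence or presence of Cu2+ (10 μM). Viability by MTT.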

In data set [13] the test system is SH-SY5Y. The experiment in a line: Neuroprotective activity against amyloid beta 42 and Cu2+ induced toxicity in human SH-SY5Y cells assessed as increase in cell viability at 10 uM incubated for 24 hrs by MTT assay (reference value: 48 %). The data set is classed as functional. An outline of the steps:
as §4

Data set [14] can be described thus: Cytotoxicity against mouse N9 cells at upto 50 uM incubated for 24 hrs by MTT assay. The data set is classed as toxicity, cell-based. Conditions: n9, 24 h. An outline of the steps:
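N9 microglia given a concentration series of peptide. Viability assessed.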

For another data set, the system named is N9. In words: Antiinflammatory activity in LPS-induced mouse N9 cells assessed as reduction in ROS production at 10 uM incubated for 24 hrs by DCFDA staining based analysis. Type of data set: functional, cell-based. An outline of the steps: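 N9 cells treated with LPS (1 μg/mL, 24 h) with or without peptide (10 μM, or a concentration series). ROS read with DCFDA fluorescence. n = 3, one-way ANOVA.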

Data set [15] is described as follows: Antiinflammatory activity in LPS-induced mouse N9 cells assessed as reduction in nitrite production at 10 uM incubated for 24 hrs by griess assay relative to control. Set-up: scale not given: the % may be the effect or the level left. The data set is classed as functional. An outline of the steps:
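LPS (1 μg/mL)-stimulated N9 microglia treated with peptide at 10 μM. Nitric oxide quantified as nitrite in the medium by Griess assay. Nitrite in LPS-only cells set as 100%. n = 3, one-way ANOVA.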

The nature of data set [16]: Metal chelating activity assessed as compound-Fe3+ complex formation by measuring decrease in fluorescence intensity at 50 uM in presence of FeCl3 by UV-Visible fluorescence spectroscopic analysis. An outline of the steps: as §1
The nature of data set [17]: Metal chelating activity assessed as compound-Al3+ complex formation by measuring decrease in fluorescence intensity at 50 uM in presence of AlCl3 by UV-Visible fluorescence spectroscopic analysis. An outline of the steps: as §1
For data set [18], the species on record is Homo sapiens. The experiment in a line: Binding affinity to Amyloid beta 16 (unknown origin) extracted from Escherichia coli BL21 by measuring quenching effect incubated for 15 mins in presence of Cu2+ by fluorescence quenching analysis.
A short description of data set [19]: Antioxidant activity assessed as inhibition of Cu2+ induced ROS production by measuring decrease in fluorescence intensity in presence of Cu2+ and ascorbate at 10 uM measured after 10 mins by absorption spectroscopic analysis. Type of data set: functional. An outline of the steps:
as §2

Data set [20] in a line: Metal chelating activity assessed as compound-Zn2+ complex formation by measuring decrease in fluorescence intensity at 50 uM in presence of ZnCl2 by UV-Visible fluorescence spectroscopic analysis. An outline of the steps:
as §1

For data set [21], the species on record is Homo sapiens. In words: Binding affinity to Amyloid beta 16 (unknown origin) extracted from Escherichia coli BL21 assessed as maximal quenching in presence of Cu2+ by fluorescence quenching analysis.
A short description of data set [22]: Antioxidant activity assessed as inhibition of Cu2+ induced ROS production by measuring decrease in fluorescence intensity in presence of stoichiometric ratio of 1:1 of Cu2+ and ascorbate at 10 uM measured after 10 mins by absorption spectroscopic analysis. The data set is classed as functional.
A short description of data set [23]: Antioxidant activity assessed as inhibition of Cu2+ induced ROS production by measuring decrease in fluorescence intensity in presence of stoichiometric ratio of 1:2 of Cu2+ and ascorbate at 10 uM measured after 10 mins by absorption spectroscopic analysis. The data set is classed as functional.
Data set [24] in a line: Metal chelating activity assessed as compound-Fe3+ complex formation by measuring decrease in fluorescence intensity at 25 uM in presence of FeCl3 by UV-Visible fluorescence spectroscopic analysis.
Data set [25] in a line: Metal chelating activity assessed as compound-Al3+ complex formation by measuring decrease in fluorescence intensity at 25 uM in presence of AlCl3 by UV-Visible fluorescence spectroscopic analysis.
The nature of data set [26]: Metal chelating activity assessed as compound-Cu2+ complex formation by measuring decrease in fluorescence intensity at 25 uM in presence of CuCl2 by UV-Visible fluorescence spectroscopic analysis.

Calls of active or inactive are those of the source. No cut-off for these calls is given here. Residues, ends and D or L forms follow the SMILES beside them. *: point of attachment. X1 = CN(C)c1ccc2c3c(cccc13)C(=O)N(CCN*)C2=O Bounds are passed on as bounds.

Regarding `NCCCC[C@H](NC(=O)[C@H](Cc1cnc[nH]1)NC(=O)CN)C(=O)O` (H-Gly-His-Lys-OH), the inhibition entry in data set [1] and in data set [2] was “inactive” in each case.

With `CN(C)c1ccc2c3c(cccc13)C(=O)N(CCNC(=O)[C@@H](N)CCC(N)=O)C2=O`, the inhibition entry in data set [1] was “Active”. For the same molecule, the inhibition entry in [2] is “inactive”.

In the case of `CN(C)c1ccc2c3c(cccc13)C(=O)N(CCNC(=O)[C@H](CCC(N)=O)NC(=O)[C@H](CCCCN)NC(=O)[C@H](Cc1c[nH]cn1)NC(=O)CN)C2=O` (H-GHKQ-X1), the inhibition result in data set [1], in data set [2] and in [3] was “Active” in each case.

Turning to `CN(C)c1ccc2c3c(cccc13)C(=O)N(CCNC(=O)[C@H](CCC(N)=O)NC(=O)[C@H](CCCCN)NC(=O)[C@@H](N)Cc1c[nH]cn1)C2=O`, the result (in the data set filed under Homo sapiens [4]; in data set [5]; in [6]; in [7]; in data set [8]; in [9]) was Active. For the same molecule, the result with N9 was Active. In addition, the inhibition entry in [1] and in data set [2] was “Active” in each case. Besides, the Activity entry with SH-SY5Y [10] was “Non-Toxic”; in the data set on SH-SY5Y [12] it was approximately 80%; with SH-SY5Y [13], 82%; in data set [14], “Non-Toxic”; in data set [15] it was 85%. Moreover, the viability at 24 h, 100 µM in [11] is more than 90%. Besides, the outcome in data set [16] and in [17] was inactive.

Turning to `CN(C)c1ccc2c3c(cccc13)C(=O)N(CCNC(=O)[C@H](CCC(N)=O)NC(=O)[C@H](CCCCN)NC(=O)[C@H](Cc1c[nH]cn1)NC(=O)[C@@H](Cc1c[nH]cn1)NC(=O)CN)C2=O`, the outcome (in the data set listed under Homo sapiens [18]; in the data set listed under Homo sapiens [4]; in [5]; in data set [6]; in data set [19]; with N9) was Active. Also, the inhibition result in data set [1] and in [2] was “Active” throughout. For the same molecule, the Activity entry is “Non-Toxic” in the data set with SH-SY5Y [10]; approximately 80% with SH-SY5Y [12]; 92% in the data set with SH-SY5Y [13]; “Non-Toxic” in data set [14]; 56% in data set [15]. In addition, in data set [11], the viability at 24 h, 100 µM is more than 90%. The result in data set [16], in data set [17] and in [20] was inactive.

On to `CN(C)c1ccc2c3c(cccc13)C(=O)N(CCNC(=O)[C@H](CCC(N)=O)NC(=O)[C@H](CCCCN)NC(=O)[C@H](Cc1c[nH]cn1)NC(=O)CNC(=O)CN)C2=O` (H-GGHKQ-X1), for which the result (in the data set filed under Homo sapiens [4]; in [22]; in data set [23]; in data set [9]; in data set [24]; in data set [25]) was inactive. Also, the outcome (in [6]; in [19]; with N9; in data set [26]) was Active. Further, the Activity in the data set filed under Homo sapiens [21] is 65%; in the data set with SH-SY5Y [10] it was “Non-Toxic”; in the data set with SH-SY5Y [12], approximately 80%; in the data set with SH-SY5Y [13], 85%; in [14], “Non-Toxic”; in [15] it was 70%. Besides, the inhibition entry in data set [1] and in data set [2] was “inactive” each time. For the same molecule, the viability at 24 h, 100 µM in [11] was more than 90%.
